These results are taken from ChEMBL document CHEMBL1141374 (J Med Chem, 2007).

The nature of experiment [1]: Cytotoxicity against P-glycoprotein-overexpressing KB-V1 cell line. It counts as cell-based. The following applies: Homo sapiens. A digest of the protocol:
(§1)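 Log-phase cells were diluted to 20 000–30 000 cells/mL, seeded, and left to attach overnight. They were then exposed to compounds at 10^–5–10^–12 M for 72 h at 37 °C in 5% CO2. Viable cells were measured by MTT, with absorbance read at 595 nm. Each compound ran in triplicate in at least three independent assays. IC50 came from nonlinear regression, and average values were reported.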

A short description of experiment [2]: Cytotoxicity against KB-3-1 cell line. The settings on record: Homo sapiens. The class given is cell-based. A digest of the protocol: as §1
Experiment [3] has as its system ZR-75-1. In words: Cytotoxicity against ZR-75-1 cell line. The settings on record: Homo sapiens. The class given is cell-based. Summed up:
as §1

For experiment [4], the system named is HeLa. The experiment in a line: Cytotoxicity against HeLa cell line. The class given is cell-based. The settings on record: Homo sapiens. Summed up: as §1
Experiment [5] concerns HCT-116. In words: Cytotoxicity against HCT116 cell line. It counts as cell-based. The settings on record: Homo sapiens. Summed up:
as §1

Experiment [6] has as its target Tubulin. In words: Inhibition of tubulin polymerization. The class given is protein-complex assay, Homo sapiens. A digest of the protocol:
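Kit-based assay run per the manufacturer's instructions. Tubulin (>99% pure, 3 mg/mL) in G-PEM buffer, in a prewarmed plate with compound at 0.03–30 μM. OD340 nm read every 60 s at 37 °C for 1 h.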

SMILES strings stand for the structures.

Broadly, the IC50 is the concentration that inhibits the measured activity by half. Consider `CC(=O)O[C@H]1C(=O)[C@@]2(C)[C@H]([C@H](OC(=O)c3ccccc3)[C@]3(O)C[C@H](OC(=O)[C@H](O)[C@@H](NC(=O)c4ccccc4)c4ccccc4)C(C)=C1C3(C)C)[C@]1(OC(C)=O)CO[C@@H]1C[C@@H]2O` [PACLITAXEL], for which the figures for the half-inhibitory concentration (IC50) in experiment [1], in experiment [2] and in experiment [3] were > 10000 nM, 23.3 nM and 308 nM, respectively.

In the case of `COc1ccc(/C=C\c2cc(OC)c(OC)c(OC)c2)cc1O` [COMBRETASTATIN A4], the IC50 in experiment [1] stood at 0.64 nM; in experiment [4], 0.3 nM; in experiment [5], 0.35 nM; in experiment [2], 0.78 nM; in experiment [3] it was 0.24 nM.

For the compound `COc1cc2c(c(OC)c1OC)-c1ccc(OC)c(=O)cc1[C@@H](NC(C)=O)CC2` [COLCHICINE], the IC50 is 620 nM in experiment [1]; 1.84 nM in experiment [4]; 2.75 nM in experiment [5]; 3.99 nM in experiment [2]; 522 nM in experiment [3].

With `COc1cc(-c2nncn2-c2ccc3c(c2)CCN3C)cc(OC)c1OC`, the results for the IC50 in experiment [4], in experiment [6] and in experiment [5] were 4100 nM, > 10 µM and 3290 nM, respectively.

Turning to `COc1cc(-n2cnnc2-c2ccc3c(ccn3C)c2)cc(OC)c1OC`, the 50% inhibitory concentration (IC50) in experiment [1] turned out to be 32.1 nM; in experiment [4] it was 18 nM; in experiment [6] it was 5.6 µM; in experiment [5], 24.3 nM; in experiment [2] it was 15 nM.
